Measurements collected from several papers.
Target: Dual specificity tyrosine-phosphorylation-regulated kinase 1A (DYRK1A, Homo sapiens, UniProt Q13627)

`O=C(O)c1ccc2c(c1)nc(NCCc1cccc(F)c1)c1ccncc12` has a remaining activity of 8% (enzyme activity, inhibitor, radiometric; 1 µM).
For `Cn1c2c(c3ccc(Cl)c(Cl)c31)C(C#N)C1(CCNCC1)NC2=O` (racemic), the ΔTm was 2.5 °C (thermal stability, DSF; 10 µM).
`O=C1NC(=O)c2cc(Nc3ccc(F)cc3)c(Nc3ccc(F)cc3)cc21` has a remaining signal of 95.6% (cell-free assay; 0.5 µM).
`O=C(O)c1ccc2c(c1)nc(Nc1cccc(F)c1)c1ncncc12` has a remaining activity of 1% (enzyme activity, inhibitor, radiometric; 1 µM).
`CN(C)C1CCN(CC#Cc2nn(C3CCCC3)c3nc(NCc4ccccc4)ncc23)C1` (stereo not drawn) has an inhibition of 2% (enzyme activity, inhibitor, FRET; 10 µM).
With `COc1cccc(CCNc2nc3cc(C(=O)O)ccc3c3cncnc23)c1` the remaining activity was 40% (enzyme activity, inhibitor, radiometric; 1 µM).
The inhibition of `Cn1cnc(Br)c1C1=CN(c2ncnc3[nH]cnc23)CCS1` is reported as 99.2% (enzyme activity, inhibitor, radiometric; 2 µM).
For `CCN(CC)CCNC(=O)c1c(C)[nH]c(/C=C2\C(=O)Nc3ccc(F)cc32)c1C`, the remaining signal was 56.9% (cell-free assay; 0.5 µM).
With `O=C(O)c1ccc2c(c1)nc(Nc1ccccc1)c1ccncc12` the remaining activity was 6% (enzyme activity, inhibitor, radiometric; 1 µM).
With `COc1cc(Nc2c(C#N)cnc3cc(OCCCN4CCN(C)CC4)c(OC)cc23)c(Cl)cc1Cl` the remaining signal was 99.4% (cell-free assay; 0.5 µM).
`Cc1c(NC(=O)c2cc(C(N)=O)nc3cc(F)ccc23)c(C(F)(F)F)nn1Cc1ccc(C(C)(C)C)cc1` has a remaining binding of 100% (cell-free assay, competition with immobilised ligand; 1 µM).
With `Cc1ccc(NC(=O)c2ccc(C)c(C(F)(F)F)c2)cc1C#Cc1nn(C2CCC(O)CC2)c2ncnc(N)c12` (stereo not drawn) the remaining signal was 95% (cell-free assay; 10 µM).
The remaining activity of `N#Cc1cccc(Nc2nc3cc(C(=O)O)ccc3c3cnccc23)c1` is reported as -1% (enzyme activity, inhibitor, radiometric; 1 µM).
With `O=C(O)c1cc(-c2ccc(C3CCNCC3)cc2)c2ccc(-c3ccc(C(F)(F)F)cc3)cc2c1` the remaining binding was 100% (cell-free assay, competition with immobilised ligand; 1 µM).
With `O=C(O)c1ccc2c(c1)nc(Nc1ccc(Cl)cc1)c1ccncc12` the remaining activity was 2% (enzyme activity, inhibitor, radiometric; 1 µM).
`CCC1(CC)NC(=O)c2c(c3ccc(Cl)c(Cl)c3n2C)C1C#N` (stereo not drawn) has a ΔTm of 0.7 °C (thermal stability, DSF; 10 µM).
`O=C(N1CCS(=O)(=O)CC1)N1C[C@H](c2ccc(OC(F)(F)F)cc2)C[C@H](c2nc(C3CC3)no2)C1` gave a remaining binding of 100% (cell-free assay, competition with immobilised ligand; 1 µM).
`CNc1cccc2cc(C(=O)Nc3ccc(C(=O)O)cc3)c(=O)[nH]c12` has an inhibition of 28% (enzyme activity, inhibitor; 10 µM).
For `Cn1c2c(c3ccc(Cl)c(Cl)c31)C(C#N)C1(CCN(C(=O)OC(C)(C)C)CC1)NC2=O` (racemic), the ΔTm was -0.8 °C (thermal stability, DSF; 10 µM).
For `Cc1c[nH]c2nccc(Oc3c(F)cc(Nc4cc(Cl)nc(N)n4)cc3F)c12`, the remaining binding was 88% (cell-free assay, competition with immobilised ligand; 0.1 µM).
With `COc1cc2ncnc(Nc3ccc(Oc4ccccc4)c(C)c3C)c2cc1OC` the inhibition was 1% (enzyme activity, inhibitor; 1 µM).
For `Nc1ncnc2occ(-c3ccc(NC(=O)Nc4cc(C(F)(F)F)ccc4F)cc3)c12`, the remaining signal was 58% (cell-free assay; 20 µM).
With `COCCOc1nc(-c2ccc(Cl)nc2)nc2c1CN(C(=O)c1ncn3ccccc13)CC2` the remaining binding was 78% (cell-free assay, competition with immobilised ligand; 0.1 µM).
`O=C(O)c1ccc2c(c1)nc(Nc1ccccc1)c1ncncc12` has a remaining activity of 3% (enzyme activity, inhibitor, radiometric; 1 µM).
`CC(=O)N1CCC(c2ccc(C(=O)NC(=N)N)cc2C(F)(F)F)CC1` gave a remaining binding of 74% (cell-free assay, competition with immobilised ligand; 1 µM).
`O=C1Nc2ccc(Cl)cc2C1=Cc1cc(Cl)c(O)c(Cl)c1` gave a remaining signal of 95.6% (cell-free assay; 0.5 µM).
`COc1ccc2c(O[C@@H]3C[C@H]4C(=O)N[C@]5(C(=O)O)CC5/C=C\CCCCC[C@H](NC(=O)OC5CCCC5)C(=O)N4C3)cc(-c3csc(NC(=O)C(C)C)n3)nc2c1C` (stereo partly drawn) has a remaining binding of 79% (cell-free assay, competition with immobilised ligand; 1 µM).
For `O=C(O)c1ccc2c(c1)nc(NCc1ccccc1)c1ccncc12`, the remaining activity was 49% (enzyme activity, inhibitor, radiometric; 1 µM).
The ΔTm of `Cn1c2c(Cl)c(Cl)ccc2c2cc[nH]c(=O)c21` is reported as 2.6 °C (thermal stability, DSF; 10 µM).
With `CNCc1ccccc1-c1csc([C@H](C)Nc2nc(C)nc3cc(OC)c(OC)cc23)c1` the remaining binding was 80% (cell-free assay, competition with immobilised ligand; 1 µM).
